For 89 molecules, activity score (negative = inhibition) results are on record in PubChem BioAssay AID2097 (Broad Institute, 2009).

Screen size: about 300,000 compounds; about 120 (0.04%) were called active. This excerpt belongs to a sample that is enriched for actives. Values without a mark were called inactive.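 The calls were made as follows: active = more than half of replicate wells score below -50%, meaning over 50% inhibition versus plate controls; inconclusive = some replicates but at most half score below -50%; inactive = no replicate scores below -50%.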

In the assay the target is Glycogen synthase kinase-3 beta (Homo sapiens) (UniProt P49841). Kind of assay: blockers of GSK3B enzyme activity – biochemical, cell-free homogeneous, HTS, primary screen (AID 2097).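 Also: 0% = median DMSO wells and -100% = median GW8510 positive control wells.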 The conditions noted are these: GST-GSK3beta kinase, ADP-Glo luminescence, 60 min; at 10 µM; hits give low values. In outline: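 Test system: GST-fused GSK3beta enzyme, cell-free | Quantity: 1.6 ng GST-GSK3beta enzyme per well | Reagent: 25 µM ATP with peptide substrate | Schedule: 60 min enzyme reaction, room temperature | Signal: Luminescent ADP-Glo measurement of ADP formed | Read-out basis: Score relative to plate controls | Control set: DMSO and 20 µM GW8510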
Glycogen synthase kinase-3 beta (Homo sapiens), sequence (P49841 whole entry, looked up, the tested form may be a part): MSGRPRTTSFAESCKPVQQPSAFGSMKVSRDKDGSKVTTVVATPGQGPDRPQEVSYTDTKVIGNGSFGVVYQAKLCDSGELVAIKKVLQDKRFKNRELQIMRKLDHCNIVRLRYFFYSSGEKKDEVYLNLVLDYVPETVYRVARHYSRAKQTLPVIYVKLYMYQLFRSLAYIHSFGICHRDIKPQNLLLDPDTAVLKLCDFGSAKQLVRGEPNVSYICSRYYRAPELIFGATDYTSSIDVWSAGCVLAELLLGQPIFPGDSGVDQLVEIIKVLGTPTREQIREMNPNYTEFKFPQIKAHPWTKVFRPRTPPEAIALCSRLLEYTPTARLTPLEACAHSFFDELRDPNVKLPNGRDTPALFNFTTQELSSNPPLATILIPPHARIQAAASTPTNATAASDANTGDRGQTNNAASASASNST
On the technique in general: ADP-Glo first removes unused ATP, then detects ADP through luciferase.
Take `CCNC(=S)N(CCN(CC)CC)Cc1cc2cc3c(cc2[nH]c1=O)OCCO3`: the activity score (negative = inhibition) was 1.49%.
For `CC(C)Cc1ccc(C(C)C(=N)N)cc1` (centres undefined), the activity score (negative = inhibition) was -0.885%.
In the case of `O=C(NCCNc1ccc([N+](=O)[O-])cc1Cl)c1ccccc1F`, the activity score (negative = inhibition) is -5.43%.
`COc1ccc(NC(=O)C2CCC(CNS(=O)(=O)c3csc(C(N)=O)c3)CC2)cc1OC` (centres undefined): the activity score (negative = inhibition) was 2.83%.
`CCC1(c2ccccc2)NC(=O)N(CC(=O)Nc2ccccc2C(=O)NC2CCCC2)C1=O` (centres undefined): the activity score (negative = inhibition) is 1.66%.
The same measure for `CC(C)(C)NC(=O)CN(C(=O)c1csnn1)c1ccccc1-c1ccccc1`: -0.766%.
`CCc1cccc(NC(=S)N(CCN(C)C)C2CCN(C(C)C)CC2)c1`: the activity score (negative = inhibition) was 1.7%.
Regarding `CC(C)Nc1nnc(SC(C)C(=O)N(C)C2CCCCC2)s1` (centres undefined), the activity score (negative = inhibition) is -10.4%.
As to `COc1ccc(C2OCC3(CO2)SC(=O)NC3=O)cc1OC` (centres undefined), the activity score (negative = inhibition) was -1.61%.
For `COc1ccc(C(=O)NC(C)Cn2nc(C)cc2C)cc1OC1CCN(C(C)=O)CC1` (centres undefined), the activity score (negative = inhibition) was -1.16%.
Take `CCN(C(=O)C1CCCN(c2nc(-c3ccc(OC)cc3)no2)C1)c1ccc(OC)cc1` (centres undefined): the activity score (negative = inhibition) was -3.3%.
For the molecule `CCO[C@@H]1OC(C(=O)NC2CC2)=C[C@H](C)[C@H]1CCCO`, the activity score (negative = inhibition) is 1.19%.
To `CCCCC1S/C(=N/N=C/c2cccs2)NC1=O` (centres undefined) belongs 0.416%; to `CCS(=O)(=O)N1CCC(N2CCN(c3ccccc3)CC2)CC1`, 1%; to `COc1nc(Oc2ccc(=O)n(C)n2)nc(N(C)C)n1`, 0.382%.
`CNC(=O)NC(=O)C(OC(=O)c1cccc(S(=O)(=O)N2CCCCC2)c1)c1ccccc1` (centres undefined): the activity score (negative = inhibition) is 1.44%.
To `COc1ccc(OC)c(-c2csc(NC(=O)C3=NNC(=O)CC3)n2)c1` belongs -0.495%; to `CC(=O)N1CCN(S(=O)(=O)c2cccc(C(=O)NC3CCC(C)CC3)c2)CC1` (centres undefined), -4.6%.
To `CC(=O)N1CC[n+]2c(-c3ccc([N+](=O)[O-])cc3)csc21` belongs -0.11%; to `CC1CN(c2nc(Nc3ccccc3)nc(N)c2[N+](=O)[O-])CC(C)O1` (centres undefined), -27.9%.
`CN(CC(=O)Nc1ccccc1Cl)C(=O)c1ccccc1SCC(=O)N1CCCC1`: the activity score (negative = inhibition) is -1.62%.
For the molecule `CN1C2CCC1/C(=C\c1ccccc1Cl)C(=O)/C2=C\c1ccccc1Cl`, the activity score (negative = inhibition) was 0.435%.
Take `CSCCNCc1cn(-c2ccc(F)cc2F)nc1-c1ccccc1C`: the activity score (negative = inhibition) is 6.14%.
In the case of `Cc1nc(SCC(=O)NC2CCCC2)[nH]c(=O)c1C`, the activity score (negative = inhibition) was 1.74%.
For `Cc1nc(C)c(-c2nnc(-c3cccc(S(=O)(=O)N(C)C)c3)o2)cc1C(=O)NN`, the activity score (negative = inhibition) was -3.56%.
With `COc1ccc(Cl)cc1NC(=O)CN(C)C(=O)CCCc1c[nH]c2ccccc12`, the activity score (negative = inhibition) was -0.853%.
As for `CN(Cc1ccccc1)CC(O)COc1ccc(CNCc2cc3ccccc3s2)cc1` (centres undefined), the activity score (negative = inhibition) is 2.68%.
Regarding `Cc1c(C(=O)NCCN(C)C)oc2ccc(S(=O)(=O)N3CCCC3)cc12`, the activity score (negative = inhibition) is -4.78%.
`COc1ccccc1N1CCC(N2CCN(CC(C)(C)C)C(CCO)C2)CC1` (centres undefined): the activity score (negative = inhibition) is -1.04%.
As to `COc1ccc(-n2nc(C(=O)NCC(=O)N3CCCCCC3)c3ccccc3c2=O)cc1Cl`, the activity score (negative = inhibition) was -0.439%.
The same measure for `C=CCOc1c2ccc(C(=O)N(CC)c3ccc(OC)cc3)cc2nn1C`: 0.746%; for `COc1ccc(C(=O)C2CCCN(C(=O)c3ccc(OC)o3)C2)c(C)c1` (centres undefined): 0.0837%; for `CCc1nn(CCCC(=O)Nc2ccc(C)cc2C)c(=O)c2cc3occc3n12`: 2.31%.
As for `O=C(/C=C/c1cccc([N+](=O)[O-])c1)NCCSCc1ccco1`, the activity score (negative = inhibition) is -1%.
For `CCOC(=O)C1=C(CC)Nc2ccccc2N=C1NC(=O)c1cccc(S(=O)(=O)N2CCCC2)c1`, the activity score (negative = inhibition) is 3.96%.
With `Cc1ccc(OCCNC(=O)CNC(=O)c2ccc(C)c(C)c2)cc1`, the activity score (negative = inhibition) is -1.65%.
Consider `O=C(N/N=C/c1cccc(O)c1)c1cc2c(ccc3ccccc32)o1`, for which the activity score (negative = inhibition) was -3.92%.
As for `O=C(Nc1cccc(Cl)c1)Nc1ccccc1NS(=O)(=O)c1cccs1`, the activity score (negative = inhibition) was 1.54%.
In the case of `Cc1ccn2c(=O)c(NC(=O)c3cccc4ccccc34)c(C)nc2c1`, the activity score (negative = inhibition) was -0.598%.
The same measure for `COC(=O)c1ccc(CNC(=O)C2CCC(=O)N(Cc3cccc(F)c3)C2)cc1` (centres undefined): -6.3%; for `COC(=O)c1c(C(=O)OC)c(-c2cccc(C)c2)n2c1CS(=O)C2` (centres undefined): -0.0395%.
Regarding `CC(CCc1ccccc1)NCC(O)c1cccc([N+](=O)[O-])c1` (centres undefined), the activity score (negative = inhibition) is 0.339%.
Consider `CN(CCC1CCOCC1)C(=O)CC1C(=O)NCCN1Cc1cccc(F)c1` (centres undefined), for which the activity score (negative = inhibition) was -0.992%.
`CC(=O)Nc1ccc(C(=O)Nc2cccc(S(=O)(=O)NC3=NCCC3)c2)cc1`: the activity score (negative = inhibition) was 1.23%.
For the molecule `N/C(=N\OC(=O)CCCC(=O)O)c1ncc(C(F)(F)F)cc1Cl`, the activity score (negative = inhibition) is 1.16%.
With `COc1ccc2ccccc2c1CNCc1ccccn1`, the activity score (negative = inhibition) is -4.15%.
The same measure for `CCN(CC(=O)Nc1ccccc1C(F)(F)F)C(=O)CSCc1c(C)noc1C`: -1.14%; for `COc1ccc(CCc2nc(-c3cccs3)no2)cc1`: 2.12%.
With `COC(=O)Nc1ccc(S(=O)(=O)N2CCN(CCN3C(=O)C4C5C=CC(C5)C4C3=O)CC2)cc1` (centres undefined), the activity score (negative = inhibition) is -3.94%.
As to `O=C1C(=O)N(CCCN2CCOCC2)C(c2ccc([N+](=O)[O-])cc2)/C1=C(\O)c1ccc2c(c1)OCCO2` (centres undefined), the activity score (negative = inhibition) is 1.45%.
In the case of `COc1cc(/C=N\Nc2ccc([N+](=O)[O-])cn2)ccc1OCC(=O)O`, the activity score (negative = inhibition) is -70.1% (active).
The same measure for `CCC(C)(C)NC(=O)C(c1cccc(OC)c1OC)N(CC(C)C)C(=O)CCC(=O)Nc1cc(C)on1` (centres undefined): -2.19%; for `O=C(NCc1cccnc1)c1cc(S(=O)(=O)N2CCOCC2)c(Cl)cc1Cl`: -0.415%; for `Cc1ccc(OCC(=O)Nc2ccc(C(=O)O)cc2NC(=O)COc2ccc(C)c(C)c2)cc1C`: 2.29%.
To `CCN(CC)S(=O)(=O)c1ccc2c3c(cccc13)C(=O)S2` belongs -2.37%; to `O=C(CCN1C(=O)c2ccccc2C1=O)NNC(=O)c1ccc(Cl)cc1Cl`, 1.29%.
The same measure for `COc1ccc(CNS(=O)(=O)c2cc3c4c(c2)CCN4C(=O)CC3)cc1`: 0.199%.
As to `Cc1csc(NC(=O)CSc2nc(=O)cc(N)n2-c2ccc(F)cc2)n1`, the activity score (negative = inhibition) is 1.17%.
For the molecule `COc1ccc(S(=O)(=O)NCCCCOc2ccc(Cl)cc2)cc1`, the activity score (negative = inhibition) was -0.131%.
As for `COCCn1c(C)cc(C(=O)CSc2nc3ccccc3c(=O)n2C(C)COC)c1C` (centres undefined), the activity score (negative = inhibition) was -2.4%.
Turning to `COc1ccccc1C(=O)Nc1ccnn1C1CCN(C(=O)C(C)(C)C)CC1`, the activity score (negative = inhibition) is -0.909%.
For the molecule `CN1CCN(S(=O)(=O)c2ccc(Nc3ccc(F)cc3)nc2)CC1`, the activity score (negative = inhibition) was 2.53%.
On to `O=C(O)C1CCCN1C1=NS(=O)(=O)c2ccccc21` (centres undefined), for which the activity score (negative = inhibition) was 1.84%.
In the case of `C[C@H](NC(=O)c1ccccc1Cl)C(=O)OCCOc1cccc(Cl)c1`, the activity score (negative = inhibition) is -1.48%.
Turning to `CC(=O)Nc1ccccc1OC(C)C(=O)N1CCC(C)CC1` (centres undefined), the activity score (negative = inhibition) is 0.974%.
For `COc1ccccc1CNC(=O)C1CCN(S(=O)(=O)c2ccc3c(c2)OCCO3)CC1`, the activity score (negative = inhibition) is -1.16%.
For `CCS(=O)(=O)c1ccc(-c2cccc(NC(=O)c3ccc(Br)o3)c2)nn1`, the activity score (negative = inhibition) is 2.73%.
`COc1cccc(CCNC(=O)COc2cccc3c2OC(C)(C)C3)c1`: the activity score (negative = inhibition) is 1.98%.
On to `CCc1noc(C)c1C(=O)N1CCCSC1=Nc1ccccc1OC`, for which the activity score (negative = inhibition) is 3.72%.
Take `CC(=O)c1ccc(NC(=S)N(Cc2ccccc2)C(C)C2CC2)cc1` (centres undefined): the activity score (negative = inhibition) is -0.731%.
With `COc1ccc(N(Cc2ccc(N(C)C)cc2)C(=O)c2ccc(S(C)(=O)=O)cc2)cc1`, the activity score (negative = inhibition) was 1.2%.
As to `COc1ccccc1N(C)C(=O)c1cc(S(=O)(=O)N2CCc3ccccc32)cn1C`, the activity score (negative = inhibition) is 0.131%.
For the molecule `COc1ccc(NC(=O)CCC(=O)N2CCN(S(=O)(=O)c3ccc(C)cc3)CC2)c(OC)c1`, the activity score (negative = inhibition) was -0.163%.
For `COC(=O)[C@@H]1C[C@@]2(O)[C@H](O)[C@H](O)[C@H](O)C[C@H]2N1Cc1ccc(C)s1`, the activity score (negative = inhibition) is 2.63%.
As for `Cn1c(=O)[nH]c(=O)c2c1nc(N1CCN(C(c3ccccc3)c3ccccc3)CC1)n2CCO`, the activity score (negative = inhibition) was -22.6%.
Take `Cc1ccc([N+](=O)[O-])cc1S(=O)(=O)N1CCCN(C)CC1`: the activity score (negative = inhibition) is -1.01%.
For `COc1ccc(C)cc1Nc1n[n+](-c2ccccc2)c(-c2cccc(Cl)c2Cl)s1`, the activity score (negative = inhibition) was 1.38%.
Turning to `COCc1ccc(C(=O)N2CCc3c([nH]c4ccccc34)C2c2ccccn2)s1` (centres undefined), the activity score (negative = inhibition) is 1.6%.
Turning to `CN1CCN(/N=C2/C(=O)Nc3ccc([N+](=O)[O-])cc32)CC1`, the activity score (negative = inhibition) was -63.8% (active).
Turning to `Cc1ccc(C(=O)Nc2nc3ccc(Cl)cc3s2)o1`, the activity score (negative = inhibition) was -1.18%.
With `CCc1nnc(NC(=O)CSCc2cc(=O)n3cc(C)sc3n2)s1`, the activity score (negative = inhibition) was 1.76%.
For `O=c1c2c(ncn1Cc1ccccc1)nc1n2CCC1`, the activity score (negative = inhibition) was -1.79%.
Take `CCCN1C2CCCC1CC(NC(=O)c1cccc(OC)c1)C2` (centres undefined): the activity score (negative = inhibition) was 2.34%.
The same measure for `CN(CCNC(=O)c1cc2c(-c3ccccc3F)nn(C)c2s1)C1CCCCC1`: -2.3%; for `COC(=O)c1ccc(CN2C(=O)NC(c3ccccc3)(c3ccccc3)C2=O)o1`: -0.96%; for `CCn1cc(C(=O)N[C@@H](C)C(=O)NCCO)c(=O)c2cc3c(cc21)OCO3`: -0.599%.
For `O=[N+]([O-])c1cc([N+](=O)[O-])c(Oc2cc(F)cc(F)c2F)cc1NN1CCCCC1`, the activity score (negative = inhibition) is -1.52%.
Regarding `CC(NC(=O)C1CCCN(S(=O)(=O)c2ccc(-n3cnnn3)cc2)C1)c1ccc(F)cc1` (centres undefined), the activity score (negative = inhibition) was -1.62%.
As to `COc1cc(NC(=O)C2CCN(c3cnccn3)CC2)cc(OC)c1`, the activity score (negative = inhibition) was -0.841%.
